One block for each compound: values may come before it.
Assays:
[1] = Cytotoxicity against human GS4.1 cells assessed as induction of cell death; format: cell-based
In short: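 GS4.1 cells (Huh-7 with Con1 subgenomic replicon); CC50 taken as concentration giving 50% cell death, from death versus concentration data relative to blank control.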

[2] = Inhibition of full length HCV 1b Con1 NS3/4A protease using HiLyte Fluor 610 peptide substrate by biochemical FRET assay; design: species or system Hepatitis C virus (isolate Con1)
In short: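 Fluorescence (FRET) protease assay on full-length genotype 1b Con1 HCV NS3/4A with HiLyte Fluor 610 peptide substrate; IC50 from percent inhibition versus concentration by four-parameter sigmoidal non-linear regression.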

Hepatitis C virus = assay: Antiviral activity against HCV Con1 infected in human GS4.1 cells containing HCV Con1 subgenomic replicon assessed as reduction in NS5A protein expression by ELISA method; format: functional, cell-based, Hepacivirus hominis; details: genotype 1b Con1
In short: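 Huh-7 cells carrying HCV Con1 subgenomic replicon (GS4.1); replication followed as NS5A protein expression by ELISA; EC50 from 50% inhibition versus concentration data fitted by four-parameter sigmoidal non-linear regression.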

[3] = Intrinsic clearance in rat liver microsomes incubated for 2 hrs; format: ADME; details: read-out: CLH
[4] = Cmax in Sprague-Dawley rat at 10 mg/kg, po; format: ADME, organism-based; design: dose 10 mg/kg, route oral; details: in vivo
Hepatocyte = assay: Clearance in rat cryopreserved hepatocytes incubated for 2 hrs; format: ADME, cell-based
[5] = AUCt in Sprague-Dawley rat at 10 mg/kg, po; format: ADME, organism-based; details: in vivo
In short: (§1)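 Male Sprague–Dawley rats were dosed intravenously at 2 mg/kg or orally at 10 mg/kg. Plasma concentration–time data were used to derive AUC to last time point (AUCt) and AUC extrapolated to infinity, reported in ng·h/mL.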

[6] = Clearance in rat liver S9 fraction incubated for 2 hrs; format: ADME, subcellular; details: read-out: CLH
In short: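 Rat liver S9 fraction incubation for 2 h; mean clearance from n = 2.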

[7] = Volume of distribution in Sprague-Dawley rat at 2 mg/kg, iv; format: ADME, organism-based; details: in vivo
[8] = Intrinsic clearance in Cynomologus monkey liver microsomes incubated for 2 hrs; format: ADME, Macaca fascicularis; details: cynomolgus monkey, read-out: CLH
Rattus norvegicus = assay: Volume of distribution in Sprague-Dawley rat at 10 mg/kg, po; format: ADME, organism-based; details: in vivo
[9] = AUCt in Sprague-Dawley rat at 2 mg/kg, iv; format: ADME, organism-based; details: in vivo; in short: as §1
[10] = Half life in Sprague-Dawley rat at 2 mg/kg, iv; format: ADME, organism-based; details: in vivo
[11] = Oral bio availability in Sprague-Dawley rat at 10 mg/kg; format: ADME, organism-based; details: in vivo
[12] = AUC (infinity) in Sprague-Dawley rat at 10 mg/kg, po; format: ADME, organism-based; design: dose 10 mg/kg, route oral, time infinity; details: in vivo; in short: as §1
[13] = Cmax in Sprague-Dawley rat at 2 mg/kg, iv; format: ADME, organism-based; design: dose 2 mg/kg, route intravenous; details: in vivo
[14] = Tmax in Sprague-Dawley rat at 10 mg/kg, po; format: ADME, organism-based; details: in vivo
[15] = Drug elimination in Sprague-Dawley rat at 2 mg/kg, iv; format: ADME, organism-based; details: in vivo
[16] = Intrinsic clearance in human liver microsomes incubated for 2 hrs; format: ADME; details: read-out: CLH
[17] = Drug elimination in Sprague-Dawley rat at 10 mg/kg, po; format: ADME, organism-based; details: in vivo
[18] = AUC (infinity) in Sprague-Dawley rat at 2 mg/kg, iv; format: ADME, organism-based; design: dose 2 mg/kg, route intravenous, time infinity; details: in vivo; in short: as §1
[19] = Tmax in Sprague-Dawley rat at 2 mg/kg, iv; format: ADME, organism-based; details: in vivo
[20] = Clearance in Sprague-Dawley rat at 10 mg/kg, po; format: ADME, organism-based; details: in vivo
[21] = Half life in Sprague-Dawley rat at 10 mg/kg, po; format: ADME, organism-based; details: in vivo
[22] = Clearance in Sprague-Dawley rat at 2 mg/kg, iv; format: ADME, organism-based; details: in vivo
[23] = Intrinsic clearance in dog liver microsomes incubated for 2 hrs; format: ADME, Canis lupus familiaris; details: read-out: CLH

SMILES: COc1ccc2c(OCC[C@@H]3NC(=O)N(C)CCCC/C=C\[C@@H]4C[C@@]4(C(=O)NS(=O)(=O)C4(F)CC4)NC3=O)cc(-c3nc(C(C)C)cs3)nc2c1Cl
CC50 [1]: 51400 nM | IC50 [2]: 2.7 nM | EC50 (Hepatitis C virus): 150 nM

SMILES: COc1ccc2c(OCC[C@@H]3NC(=O)N(C)CCCCC/C=C\[C@@H]4C[C@@]4(C(=O)NS(=O)(=O)C4CC4)NC3=O)cc(-c3ccccc3)nc2c1
CC50 [1]: 53000 nM | IC50 [2]: 41 nM | EC50 (Hepatitis C virus): 14600 nM

SMILES: CCC1(S(=O)(=O)NC(=O)[C@@]23C[C@H]2/C=C\CCCCN(C)C(=O)N[C@@H](CCOc2cc(-c4nc(C(C)C)cs4)nc4c(Cl)c(OC)ccc24)C(=O)N3)CC1
CC50 [1]: 49300 nM | IC50 [2]: 3.3 nM | EC50 (Hepatitis C virus): 89 nM

SMILES: CCCn1cc(-c2cc(OCC[C@@H]3NC(=O)N(C)CCCC/C=C\[C@@H]4C[C@@]4(C(=O)NS(=O)(=O)C4(C)CC4)NC3=O)c3ccc(OC)c(C)c3n2)cn1
CC50 [1]: 62300 nM | IC50 [2]: 1.4 nM | EC50 (Hepatitis C virus): 145 nM

SMILES: COc1ccc2c(OCC[C@@H]3NC(=O)N(C)CCCC/C=C\[C@@H]4C[C@@]4(C(=O)NS(=O)(=O)N4CCOCC4)NC3=O)cc(-c3nc(C(C)C)cs3)nc2c1Cl
CC50 [1]: 26400 nM | IC50 [2]: 150 nM | EC50 (Hepatitis C virus): > 750 nM

SMILES: C#C[C@@H]1CCCN1S(=O)(=O)NC(=O)[C@@]12C[C@H]1/C=C\CCCCN(C)C(=O)N[C@@H](CCOc1cc(-c3nc(C(C)C)cs3)nc3c(Cl)c(OC)ccc13)C(=O)N2
CC50 [1]: 21200 nM | IC50 [2]: 33.8 nM | EC50 (Hepatitis C virus): > 750 nM

SMILES: COc1ccc2c(OCC[C@@H]3NC(=O)N(C)CCCC/C=C\[C@@H]4C[C@@]4(C(=O)NS(=O)(=O)N(C)C)NC3=O)cc(-c3nc(C(C)C)cs3)nc2c1Cl
CC50 [1]: 47800 nM | IC50 [2]: 2.1 nM | EC50 (Hepatitis C virus): 84.5 nM

The next lines start with results.

IC50 [2]: 1.1 nM | EC50 (Hepatitis C virus): 15.3 nM
SMILES: COc1ccc2c(OCC[C@@H]3NC(=O)N(C)CCCC/C=C\[C@@H]4C[C@@]4(C(=O)NS(=O)(=O)C4(C)CC4)NC3=O)cc(-n3ccc(C(F)(F)F)n3)nc2c1Cl
CC50 [1]: 48800 nM

IC50 [2]: 3 nM | EC50 (Hepatitis C virus): 485 nM
SMILES: CCn1cc(-c2cc(OCC[C@@H]3NC(=O)N(C)CCCC/C=C\[C@@H]4C[C@@]4(C(=O)NS(=O)(=O)C4(C)CC4)NC3=O)c3ccc(OC)c(C)c3n2)cn1
CC50 [1]: 36700 nM

microsomal CLint [3]: 20.7 µL/min/mg | Cmax [4]: 798 ng/mL | CLH (Hepatocyte): 12.6 µL/min/mg | AUC(0-t) [5]: 2060 ng·h/mL | microsomal CLint [6]: 7.6 µL/min/mg | Vd [7]: 2.42 L/kg | microsomal CLint [8]: 480 µL/min/mg | Vd (Rattus norvegicus): 16.04 L/kg | AUC(0-t) [9]: 1520 ng·h/mL | half-life [10]: 1.25 h | bioavailability [11]: 27% | AUC(0-inf) [12]: 2350 ng·h/mL | Cmax [13]: 2670 ng/mL | IC50 [2]: 1.7 nM | Tmax [14]: 0.75 h | k el [15]: 0.000158 s⁻¹ | microsomal CLint [16]: 215 µL/min/mg | k el [17]: 7.78e-05 s⁻¹ | AUC(0-inf) [18]: 1510 ng·h/mL | Tmax [19]: 6.6 min | CL/F [20]: 72.4 mL/min/kg | half-life [21]: 2.53 h | clearance [22]: 22.1 mL/min/kg | microsomal CLint [23]: 19.5 µL/min/mg | EC50 (Hepatitis C virus): 28.7 nM
SMILES: COc1ccc2c(OCC[C@@H]3NC(=O)N(C)CCCC/C=C\[C@@H]4C[C@@]4(C(=O)NS(=O)(=O)C4(C)CC4)NC3=O)cc(-c3nc(C(C)C)cs3)nc2c1Cl
CC50 [1]: 37400 nM

IC50 [2]: 0.9 nM | EC50 (Hepatitis C virus): 2.8 nM
SMILES: COc1ccc2c(O[C@@H]3C[C@H]4C(=O)N[C@]5(C(=O)O)C[C@H]5/C=C\CCCCC[C@H](NC(=O)OC5CCCC5)C(=O)N4C3)cc(-c3csc(NC(C)C)n3)nc2c1 [CILUPREVIR]
CC50 [1]: 21000 nM

IC50 [2]: 1.1 nM | EC50 (Hepatitis C virus): 43.4 nM
SMILES: COc1ccc2c(OCC[C@@H]3NC(=O)N(C)CCCC/C=C\[C@@H]4C[C@@]4(C(=O)NS(=O)(=O)C4(C)CC4)NC3=O)cc(-n3ccc(C(C)C)n3)nc2c1Cl
CC50 [1]: 31000 nM

microsomal CLint [3]: 21 µL/min/mg | IC50 [2]: 2 nM | EC50 (Hepatitis C virus): 50 nM
SMILES: COc1ccc2c(OCC[C@@H]3NC(=O)N(C)CCCC/C=C\[C@@H]4C[C@@]4(C(=O)NS(=O)(=O)C4(C)CC4)NC3=O)cc(-n3ccc(C(C)C)n3)nc2c1C
CC50 [1]: 25600 nM

IC50 [2]: 19.8 nM | EC50 (Hepatitis C virus): 8200 nM
SMILES: COc1ccc2c(OCC[C@@H]3NC(=O)N(C)CCCC/C=C\[C@@H]4C[C@@]4(C(=O)NS(=O)(=O)C4CC4)NC3=O)cc(-c3ccccc3)nc2c1
CC50 [1]: > 30000 nM

From ChEMBL document CHEMBL3608234, “Synthesis and antiviral evaluation of a novel series of homoserine-based inhibitors of the hepatitis C virus NS3/4A serine protease” (Bioorg Med Chem Lett, 2015)
